Series [1] in a line: folding enthalpy; higher = less favourable; fluorescence melt of hairpins on a sequencing array, two-state fit. Conditions: sodium 0.088 M. The procedure, abridged:
(§1)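 On a sequenced MiSeq flow cell, library hairpins with annealed Cy3 and quencher oligos were imaged for Cy3 fluorescence in 2.5 °C steps up to 60 °C, in 50 mM Na-HEPES pH 8.0, 25 mM NaCl. Normalisation used pre-quench Cy3 and control constructs. Bootstrapped two-state fits gave melting temperature and folding enthalpy, combined by inverse variance across four replicates and with fitted temperatures raised by 9.35 °C to match UV melts.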

The nature of series [2]: melting temperature; fluorescence melt of hairpins on a sequencing array, two-state fit, raised by 9.35 °C to match UV melts. Conditions: sodium 0.088 M. The procedure, abridged: as §1

As to GTGAATGGAAACATTCAC (((((((....))))))), the folding enthalpy in series [1] was -45.6 kcal/mol. The Tm in series [2] came to 56.9 °C.

Consider GTGGGCGGAAACGTCCGC (.((.((....)).)).), for which, in series [1], the folding enthalpy was -25.4 kcal/mol. In series [2], the Tm is 54.3 °C.

Turning to GCCTGGGGAAACCTGGGC (((..((....))..))), the folding enthalpy in series [1] is -32.3 kcal/mol. In addition, in series [2], the Tm came out at 50.3 °C.

GATCTCGTCGGAGATC ((((((....)))))): in series [1], the folding enthalpy was -43.5 kcal/mol. Further, the Tm in series [2] turned out to be 54.5 °C.

Regarding GCTATGCGAAAGCGGAGC (((..((....))..))), in series [1], the folding enthalpy was -26.3 kcal/mol. Besides, the Tm in series [2] was 53.6 °C.

In the case of GATCTTTCGAAGATC ((((((...)))))), the folding enthalpy in series [1] is -28.7 kcal/mol. For the same sequence, in series [2], the Tm came to 40.7 °C.

In the case of GACTCGGGAAACCGAATC ((.((((....)))).)), the folding enthalpy in series [1] was -18.2 kcal/mol. Moreover, in series [2], the Tm was determined as 35.4 °C.

As to GGACTCTCGAAAGAGTCC (((..(((....)))))), the folding enthalpy in series [1] was -42.7 kcal/mol. In addition, in series [2], the Tm is 60.9 °C.

Take GATCATCTCTATGATC ((((((....)))))): the folding enthalpy in series [1] is -38.9 kcal/mol. Besides, the Tm in series [2] came to 47.1 °C.

GCGTATGAACGC ((((....)))): the folding enthalpy in series [1] is -18.9 kcal/mol. Further, in series [2], the Tm was determined as 52 °C.

As to GGATTCGAAAGAAGATCC ((((((....)))..))), the folding enthalpy in series [1] is -12.2 kcal/mol. Further, the Tm in series [2] amounted to 28.1 °C.

In the case of GGTAGCGAAAGCTTCACC ((((((....)))..))), the folding enthalpy in series [1] is -13.8 kcal/mol. The Tm in series [2] stood at 34.4 °C.

Take GTGAGCGAAAGCTGTCAC ((((((....)))..))): the folding enthalpy in series [1] is -14.3 kcal/mol. Besides, in series [2], the Tm turned out to be 40.2 °C.

Turning to GGCTTCCGAAAGGATGCC (((.(((....))).))), the folding enthalpy in series [1] is -48.9 kcal/mol. In addition, in series [2], the Tm is 62 °C.

GCCCCCGAAAGGGAGGGC ((((((....)))..))): the folding enthalpy in series [1] is -30 kcal/mol. For the same sequence, the Tm in series [2] was 59.8 °C.

On to GGGGTGGGAAACCGCCCC ((((.((....)).)))), for which, in series [1], the folding enthalpy was -38.1 kcal/mol. Further, the Tm in series [2] came out at 65.9 °C.

Take GCCCCGCGAAAGCGGTGC ((.((((....)))).)): the folding enthalpy in series [1] is -15.7 kcal/mol. Besides, the Tm in series [2] was 61.5 °C.

In the case of GGGATTGGAAACAGTTCC ((.(.((....)).).)), the folding enthalpy in series [1] was -16.6 kcal/mol. In series [2], the Tm came to 34.3 °C.

Take GATCACACATGTGATC ((((((....)))))): the folding enthalpy in series [1] was -38.1 kcal/mol. Moreover, the Tm in series [2] came out at 57.9 °C.

As for GATAGGGGAAACCCCATC (((.(((....))).))), in series [1], the folding enthalpy is -16.9 kcal/mol. Also, the Tm in series [2] is 35.6 °C.

For GCACCGCGAAAGCGAAGC ((..(((....)))..)), the folding enthalpy in series [1] was -11.7 kcal/mol. Also, the Tm in series [2] is 41.4 °C.

With GGACCCCGAAAGGGTTCC (((.(((....))).))), the folding enthalpy in series [1] was -23.2 kcal/mol. The Tm in series [2] was 52.5 °C.

In the case of GGGCCTCGAAAGAGCCC (((.(((....)))))), the folding enthalpy in series [1] was -37.9 kcal/mol. Also, the Tm in series [2] came to 62.3 °C.

For GTCGACGAAAGTCTGAC ((((((....))).))), the folding enthalpy in series [1] is -21.8 kcal/mol. Also, the Tm in series [2] is 49.5 °C.

Regarding GTACGCGAAAGCGTTAC ((((((....))).))), in series [1], the folding enthalpy is -11 kcal/mol. Besides, the Tm in series [2] was 46.8 °C.

Regarding GCTGTCGAAAGACAAAGC ((((((....)))..))), the folding enthalpy in series [1] is -23.9 kcal/mol. Moreover, the Tm in series [2] was found to be 48.9 °C.

In the case of CAATCAGAAATGGTTG (((.((....)).))), in series [1], the folding enthalpy was -13.9 kcal/mol. Besides, the Tm in series [2] came out at 29.3 °C.

Consider TCTCCGAAAGGAGA (((((....))))), for which the folding enthalpy in series [1] was -17.6 kcal/mol. Moreover, in series [2], the Tm was determined as 59.5 °C.

As to GCCTTCGAAAGAAATGGC ((((((....)))..))), the folding enthalpy in series [1] was -24.6 kcal/mol. Besides, in series [2], the Tm stood at 38.5 °C.

GCTAAGGGAAACCTCAGC (((.(((....))).))): the folding enthalpy in series [1] is -27.4 kcal/mol. The Tm in series [2] was found to be 34.2 °C.

Consider GATCTATCCATAGATC ((((((....)))))), for which the folding enthalpy in series [1] is -38.1 kcal/mol. In addition, in series [2], the Tm was 46.5 °C.

Take GGTTCCGAAAGGATACC ((((((....))).))): the folding enthalpy in series [1] was -28.1 kcal/mol. The Tm in series [2] was 48.8 °C.

For GCCCCCCGAAAGGGTGGC (((.(((....))).))), in series [1], the folding enthalpy is -33.1 kcal/mol. Moreover, the Tm in series [2] turned out to be 64.2 °C.

In the case of GGGCTCGAAAGAGACCC ((((((....))).))), the folding enthalpy in series [1] is -20.9 kcal/mol. The Tm in series [2] is 66.8 °C.

Take GAGACGGGAAACTGTCTC (((((.(....).))))): the folding enthalpy in series [1] is -41.1 kcal/mol. Moreover, in series [2], the Tm was determined as 51.5 °C.

For GCAGGACGAAAGTCGTGC (((.(((....))).))), in series [1], the folding enthalpy is -42.8 kcal/mol. For the same sequence, in series [2], the Tm turned out to be 62.6 °C.

Consider GATCCGATACCGGATC ((((((....)))))), for which, in series [1], the folding enthalpy was -29.9 kcal/mol. In addition, the Tm in series [2] came to 57 °C.

GCGGGCATCCGC ((((....)))): the folding enthalpy in series [1] was -24.5 kcal/mol. Further, the Tm in series [2] came out at 67 °C.

Regarding GCAATCGAAAGATTATGC ((((((....)))..))), the folding enthalpy in series [1] is -17.5 kcal/mol. In addition, in series [2], the Tm came out at 32.8 °C.

As for CGATCACGGAAACGTTCG (((..(((....)))))), the folding enthalpy in series [1] was -17.2 kcal/mol. In series [2], the Tm is 35.5 °C.

Turning to GCTGGCCGAAAGGCAGC (((.(((....)))))), in series [1], the folding enthalpy is -20.6 kcal/mol. Besides, the Tm in series [2] amounted to 65.8 °C.

As for GGCTGTGCGAAAGCAGCC (((..(((....)))))), in series [1], the folding enthalpy is -27.1 kcal/mol. In series [2], the Tm was determined as 57.5 °C.

As to GCTTAACCGAAAGGTAGC (((..(((....)))))), in series [1], the folding enthalpy was -19 kcal/mol. Besides, the Tm in series [2] is 42.2 °C.

Consider GATCATTGTATGATC ((((((...)))))), for which, in series [1], the folding enthalpy is -30.9 kcal/mol. Also, the Tm in series [2] is 49.5 °C.

In the case of GCGTCAGGAAACTGACAC (.(((((....))))).), the folding enthalpy in series [1] was -13.1 kcal/mol. The Tm in series [2] was found to be 43.3 °C.

In the case of GAGTCCGAAAGGATCTC ((((((....))).))), the folding enthalpy in series [1] was -31 kcal/mol. Further, in series [2], the Tm was determined as 50 °C.

GCAAAGCGAAAGCTAGGC ((..(((....)))..)): in series [1], the folding enthalpy was -15.1 kcal/mol. Also, in series [2], the Tm turned out to be 48.3 °C.

In the case of GCAGCCGAAAGGCGTGC ((((((....))).))), the folding enthalpy in series [1] is -16.5 kcal/mol. For the same sequence, in series [2], the Tm was 65 °C.

Turning to GGTCATGAAAATGACC ((((((....)))))), the folding enthalpy in series [1] is -38 kcal/mol. The Tm in series [2] was 59.5 °C.

In the case of GTAGGGAAACCTAC (((((....))))), the folding enthalpy in series [1] is -25 kcal/mol. Also, the Tm in series [2] was 46.2 °C.

Take GCAATGACGAAAGTCTGC (((..(((....)))))): the folding enthalpy in series [1] is -19.4 kcal/mol. Besides, the Tm in series [2] turned out to be 42 °C.

As to GCGTACGAAAGTATCGC ((((((....))).))), the folding enthalpy in series [1] is -39.6 kcal/mol. In series [2], the Tm was 53.4 °C.

Turning to GCGAGAGGAAACTCTCAC (.(((((....))))).), the folding enthalpy in series [1] was -17.9 kcal/mol. For the same sequence, in series [2], the Tm amounted to 39 °C.

As for ACGCAGAAATGCGT (((((....))))), in series [1], the folding enthalpy was -21.7 kcal/mol. For the same sequence, in series [2], the Tm turned out to be 55.7 °C.

As to GCATCACGAAAGTGTTGC (((.(((....))).))), the folding enthalpy in series [1] is -44 kcal/mol. Further, the Tm in series [2] was 55 °C.

The record behind these values is the array DNA melting data of Ke et al. (doi:10.1101/2024.01.08.574731).
